Results: ChEMBL document CHEMBL1122426, “Radioiodine-labeled N,N-dimethyl-N'-(2-hydroxy-3-alkyl-5-iodobenzyl)-1,3-propanediamines for brain perfusion imaging” (J Med Chem, 1983)

Experiments:
Rattus norvegicus [1] = species: Rattus norvegicus; assay: Effect of specific activity of compound on biodistribution in rats blood 1 hr after injection at the dose of 2.5 mg value expressed in average % dose per organ; value may range from 0.58 to 0.71; format: ADME, organism-based; settings: in vivo
Method in brief: (§1)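 Rats received an intravenous injection of the I-125 labeled diamine with added unlabeled carrier (6.25, 2.5, 0.25 or 0.025 mg per dose). At 1 h, organs were counted. Percent dose per organ came from comparing tissue radioactivity with diluted aliquots of the injected dose. Values are the average and range of 3 rats. Brain/blood ratio was taken from % dose per gram, calculated using mean organ weights (brain 1.65 g; blood 18 g).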

Rattus norvegicus [2] = assay: Biodistribution of I-125 labeled compound in rat blood, 1 hr after intravenous injection. value expressed in average % dose per organ; value may range from 0.92 to 1.31; format: ADME, organism-based; settings: in vivo
Rattus norvegicus [3] = species: Rattus norvegicus; assay: Effect of specific activity of compound on biodistribution in rats brain 1 hr after injection at the dose of 6.25 mg value expressed in average % dose per organ; value may range from 1.95 to 2.70; format: ADME, organism-based; settings: in vivo; method in brief: as §1
Rattus norvegicus [4] = species: Rattus norvegicus; assay: Effect of specific activity of compound on biodistribution in rats lungs 1 hr after injection at the dose of 0.25 mg value expressed in average % dose per organ; value may range from 12.0 to 20.3; format: ADME, organism-based, Lung; settings: in vivo; method in brief: as §1
Rattus norvegicus [5] = species: Rattus norvegicus; assay: Effect of specific activity of compound on biodistribution in rats lungs 1 hr after injection at the dose of 2.5 mg value expressed in average % dose per organ; value may range from 5.89 to 8.67; format: ADME, organism-based, Lung; settings: in vivo; method in brief: as §1
Rattus norvegicus [6] = species: Rattus norvegicus; assay: Effect of specific activity of compound on biodistribution in rats lungs 1 hr after injection at the dose of 6.25 mg value expressed in average % dose per organ; value may range from 2.70 to 7.70; format: ADME, organism-based, Lung; settings: in vivo; method in brief: as §1
Rattus norvegicus [7] = species: Rattus norvegicus; assay: Effect of specific activity of compound on biodistribution in rats muscle 1 hr after injection at the dose of 0.25 mg value expressed in average % dose per organ; value may range from 11.0 to 13.4; format: ADME, organism-based, Muscle tissue; settings: in vivo; method in brief: as §1
Rattus norvegicus [8] = species: Rattus norvegicus; assay: Effect of specific activity of compound on biodistribution in rats muscle after injection at the dose of 0.025 mg value expressed in average % dose per organ; value may range from 11.6 to 12.9; format: ADME, organism-based, Muscle tissue; settings: in vivo; method in brief: as §1
Rattus norvegicus [9] = species: Rattus norvegicus; assay: Effect of specific activity of compound on biodistribution in rats thyroid 1 hr after injection at the dose of 0.25 mg value expressed in average % dose per organ; value may range from 0.17 to 0.19; format: ADME, organism-based, Thyroid gland; settings: in vivo; method in brief: as §1
Rattus norvegicus [10] = assay: Biodistribution of I-125 labeled compound in rat heart, 2 min after intravenous injection. value expressed in average % dose per organ; value may range from 3.03 to 3.55; format: ADME, organism-based; settings: in vivo
Rattus norvegicus [11] = species: Rattus norvegicus; assay: Effect of specific activity of compound on biodistribution in rats thyroid 1 hr after injection at the dose of 6.25 mg value expressed in average % dose per organ; value may range from 0.09 to 0.11; format: ADME, organism-based, Thyroid gland; settings: in vivo; method in brief: as §1
Rattus norvegicus [12] = assay: Biodistribution of I-125 labeled compound in rat brain, 1 hr after intravenous injection. value expressed in average % dose per organ; value may range from 1.71 to 2.54; format: ADME, organism-based; settings: in vivo
Rattus norvegicus [13] = assay: Biodistribution of I-125 labeled compound in rat liver, 2 min after intravenous injection. value expressed in average % dose per organ; value may range from 7.90 to 10.6; format: ADME, organism-based; settings: in vivo
Rattus norvegicus [14] = assay: Biodistribution of I-125 labeled compound in rat thyroid, 2 min after intravenous injection. value expressed in average % dose per organ; value may range from 0.20 to 0.23; format: ADME, organism-based, Thyroid gland; settings: in vivo
Rattus norvegicus [15] = species: Rattus norvegicus; assay: Effect of specific activity of compound on biodistribution in rats blood 1 hr after injection at the dose of 0.025 mg value expressed in average % dose per organ; value may range from 0.84 to 0.99; format: ADME, organism-based; settings: in vivo
[16] = Biodistribution of […] in a monkey thyroid. 1 hr after intravenous injection. the value expressed in %dose/gram; format: ADME, organism-based, Thyroid gland; settings: simiiformes, in vivo
Method in brief: (§2)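 Monkey sedated with ketamine and anesthetized with nembutal, then given ~100 μCi [125I] label (~7 mCi/mg) intravenously. Killed 1 h later by nembutal overdose. Organs dissected, weighed and counted. % dose per organ found against diluted injected-dose aliquots; % dose per gram also reported; brain/blood from per-gram values. Single animal.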

Rattus norvegicus [17] = assay: Biodistribution of I-125 labeled compound in rat heart, 1 hr after intravenous injection. value expressed in average % dose per organ; value may range from 0.97 to 1.26; format: ADME, organism-based; settings: in vivo
Rattus norvegicus [18] = species: Rattus norvegicus; assay: Effect of specific activity of compound on biodistribution in rats liver 1 hr after injection at the dose of 0.25 mg value expressed in average % dose per organ; value may range from 8.01 to 9.52; format: ADME, organism-based; settings: in vivo; method in brief: as §1
Rattus norvegicus [19] = species: Rattus norvegicus; assay: Effect of specific activity of compound on biodistribution in rats liver 1 hr after injection at the dose of 6.25 mg value expressed in average % dose per organ; value may range from 16.5 to 17.2; format: ADME, organism-based; settings: in vivo; method in brief: as §1
Rattus norvegicus [20] = species: Rattus norvegicus; assay: Distribution coefficient at pH 7.0 in rat; format: ADME, organism-based
Method in brief: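 Octanol/buffer partition: I-125 labeled diamine mixed with 3 g each of 1-octanol and 0.1 M phosphate buffer at pH 7.0 or 7.4, vortexed 3× 1 min, centrifuged 5 min. Two 0.5 g samples of each layer counted. Value is cpm/g octanol over cpm/g buffer, usually repeated three times.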

Rattus norvegicus [21] = species: Rattus norvegicus; assay: Effect of specific activity of compound on biodistribution in rats brain to blood ratio after injection at the dose of 0.025 mg value expressed in % dose per gram ratio; format: ADME, organism-based; method in brief: as §1
Rattus norvegicus [22] = assay: Biodistribution of I-125 labeled compound in rat muscle, 1 hr after intravenous injection. value expressed in average % dose per organ; value may range from 8.99 to 14.4; format: ADME, organism-based, Muscle tissue; settings: in vivo
[23] = Biodistribution of […] compound in a monkey heart. 1 hr after intravenous injection. the value expressed in%dose/organ; format: ADME, organism-based; settings: simiiformes, in vivo; method in brief: as §2
Rattus norvegicus [24] = species: Rattus norvegicus; assay: Effect of specific activity of compound on biodistribution in rats muscle 1 hr after injection at the dose of 2.5 mg value expressed in average % dose per organ; value may range from 12.7 to 18.3; format: ADME, organism-based, Muscle tissue; settings: in vivo; method in brief: as §1
Rattus norvegicus [25] = species: Rattus norvegicus; assay: Effect of specific activity of compound on biodistribution in rats brain 1 hr after injection at the dose of 0.25 mg value expressed in average % dose per organ; value may range from 1.76 to 1.97; format: ADME, organism-based; settings: in vivo; method in brief: as §1
Rattus norvegicus [26] = assay: Biodistribution of I-125 labeled compound in rat brain to blood ratio, 1 hr after intravenous injection. value expressed in % dose per gram ratio; format: ADME, organism-based
Method in brief: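 Rats given I-125 diamine iv; tissue activity at 2 min or 1 h compared with diluted injected-dose aliquots. % dose per gram approximated as % dose per organ divided by mean organ weight (brain 1.65 g; blood 18 g). Ratio taken from the per-gram values.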

[27] = Biodistribution of [125I]- compound in a monkey lungs.1h after intravenous injection. the value expressed in %dose/gram; settings: simiiformes, in vivo
[28] = Biodistribution of [125I]- compound in a monkey lungs.1h after intravenous injection. the value expressed in%dose/organ; settings: simiiformes, in vivo
[29] = Biodistribution of [125I]- compound in a monkey blood. 1 hr after intravenous injection. the value expressed in %dose/gram; settings: simiiformes, in vivo
[30] = Biodistribution of [125I]- compound in a monkey muscle. 1 hr after intravenous injection. the value expressed in %dose/gram; settings: simiiformes, in vivo
[31] = Biodistribution of [125I]- compound in a monkey thyroid. 1 hr after intravenous injection. the value expressed in %dose/organ; settings: simiiformes, in vivo

Cc1cc(I)cc(CNCCCN(C)C)c1O
Average dose per organ (Rattus norvegicus [1]): 0.65%
Average dose per organ (Rattus norvegicus [2]): 1.1%
Average dose per organ (Rattus norvegicus [3]): 2.38%
Average dose per organ (Rattus norvegicus [4]): 15.2%
Average dose per organ (Rattus norvegicus [5]): 6.87%
Average dose per organ (Rattus norvegicus [6]): 4.5%
Average dose per organ (Rattus norvegicus [7]): 12.1%
Average dose per organ (Rattus norvegicus [8]): 12.2%
Average dose per organ (Rattus norvegicus [9]): 0.17%
Average dose per organ (Rattus norvegicus [10]): 3.23%
Average dose per organ (Rattus norvegicus [11]): 0.1%
Average dose per organ (Rattus norvegicus [12]): 2.02%
Average dose per organ (Rattus norvegicus [13]): 9.51%
Average dose per organ (Rattus norvegicus [14]): 0.22%
Average dose per organ (Rattus norvegicus [15]): 0.91%
Dose/g [16]: 0.039%
Average dose per organ (Rattus norvegicus [17]): 1.11%
Average dose per organ (Rattus norvegicus [18]): 8.54%
Average dose per organ (Rattus norvegicus [19]): 16.7%
Distribution coefficient (Rattus norvegicus [20]): 3.39
Ratio (Rattus norvegicus [21]): 17.6%
Average dose per organ (Rattus norvegicus [22]): 11.9%
Dose per organ [23]: 5.39%
Average dose per organ (Rattus norvegicus [24]): 16.2%
Average dose per organ (Rattus norvegicus [25]): 1.84%
Ratio (Rattus norvegicus [26]): 19.7%
Dose/g [27]: 1.05%
Dose per organ [28]: 33%
Dose/g [29]: 0.002%
Dose/g [30]: 0.00491%
Dose per organ [31]: 0.333%
